According to ChEMBL document CHEMBL3797062, “Diterpenes from the Trunk of Abies holophylla and Their Potential Neuroprotective and Anti-inflammatory Activities” (J Nat Prod, 2016):
Active and inactive are the calls of the source. The rule behind the calls is not given here.

Experiments:
[1] = Cytotoxicity in human SKOV3 cells by SRB assay; type: functional, cell-based; settings: SK-OV-3
[2] = test system: BV-2; assay: (§1) Antiinflammatory activity in mouse BV2 cells assessed as inhibition of LPS-induced NO production after 24 hrs by Griess assay; type: functional, cell-based
In short: (§2)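 BV2 microglia seeded at 4 × 10^4 cells/well, given compound at various concentrations with LPS (100 ng/mL), incubated 24 h. Nitrite in the medium read with Griess reagent (0.1% N-1-naphthylethylenediamine dihydrochloride, 1% sulfanilamide in 5% phosphoric acid, equal volume of supernatant), absorbance at 570 nm after 10 min. Sodium nitrite standard curve. IC50 derived. L-NMMA positive control.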

[3] = test system: A549; assay: Cytotoxicity in human A549 cells by SRB assay; type: functional, cell-based
[4] = Cytotoxicity in human HCT116 cells by SRB assay; type: functional, cell-based; settings: HCT-116
[5] = test system: SK-MEL-2; assay: Cytotoxicity in human SK-MEL-2 cells by SRB assay; type: functional, cell-based
[6] = test system: C6; assay: Neuroprotective activity in rat C6 cells assessed as induction of NGF release at 20 uM after 24 hrs by ELISA; type: functional
In short: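 C6 glioma cells seeded at 1 × 10^5 cells/well. After 24 h, treated with compound at 20 μM in serum-free DMEM for a further 24 h. NGF secreted into the conditioned medium quantified by ELISA and expressed as % of untreated control (100%). 6-Shogaol positive control. Means ± SD of three independent experiments run in triplicate.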

[7] = Cytotoxicity in rat C6 cells assessed as cell viability at 20 uM after 24 hrs by MTT assay; type: cell-based; settings: read-out: Activity
In short: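 C6 glioma cells seeded at 1 × 10^5 cells/well. After 24 h, switched to serum-free DMEM with compound at 20 μM for a further 24 h. Viability by MTT, expressed as % of untreated control. Means ± SD of three independent experiments.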

[8] = test system: C6 (Rattus norvegicus); assay: Neuroprotective activity in rat C6 glioma cells assessed as induction of NGF release at 20 uM for 24 hrs
[9] = as §1; type: functional, cell-based; settings: BV-2, 24 h; in short: as §2
[10] = Cytotoxicity in LPS-activated mouse BV2 cells assessed as cell viability at 20 uM after 24 hrs by MTT assay; type: cell-based; settings: bv-2, 24 h
In short: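 Mouse microglial BV2 cells were seeded at 4 × 10^4 cells/well, treated with or without compound, stimulated with LPS (100 ng/mL), and incubated for 24 h. Viability was read by MTT assay, as the reduction of yellow MTT to purple formazan by viable cells.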

Compound	IC50 [1]	inhibition [2]	IC50 [3]	IC50 [4]	IC50 [5]	Activity [6]	viability at 24 h, 20 µM [7]	Activity [8]	IC50 [9]	Activity [10]
CC(C)C1=C[C@@]23CC[C@@H]4[C@](C)(CCC[C@@]4(C)C(=O)O)[C@H]2C[C@@H]1OO3	> 10 µM	inactive	> 10 µM	> 10 µM	> 10 µM	153%	102%			
CC(C)[C@]12O[C@H]1C[C@@H]1[C@@]3(C)CCC[C@@](C)(C(=O)O)[C@@H]3CC[C@@]1(O)[C@H]2O	> 10 µM	inactive	> 10 µM	> 10 µM	> 10 µM					
CC(C)c1ccc2c(c1)CC[C@H]1[C@](C)(C(=O)O)CCC[C@]21C [DEHYDROABIETIC ACID]	> 10 µM	inactive	> 10 µM	> 10 µM	> 10 µM	170.2%	92.3%			
CC(C)(O)[C@]12O[C@H]1C[C@@H]1[C@@]3(C)CCC[C@@](C)(C(=O)O)[C@@H]3CC[C@@]1(O)[C@H]2O	> 10 µM	inactive	> 10 µM	> 10 µM	> 10 µM					
CC(C)c1ccc2c(c1)C(=O)C[C@H]1[C@](C)(C(=O)O)CCC[C@]21C	> 10 µM	inactive	> 10 µM	> 10 µM	> 10 µM	201.8%	104%			
CCCCC/C=C/C(=O)CCc1ccc(O)c(OC)c1 [SHOGAOL]							119%	141.8%		
CC(C)(O)c1ccc2c(c1)CC[C@H]1[C@](C)(C(=O)O)CCC[C@]21C	> 10 µM	inactive	> 10 µM	> 10 µM	> 10 µM	152.9%	94.3%			
CC(C)[C@]12C=C3C(=O)C[C@H]4[C@](C)(C(=O)O)CCC[C@]4(C)[C@@]3(CC1)OO2	> 10 µM		> 10 µM	> 10 µM	> 10 µM				30.1 µM	Non-toxic
CC(=O)OC[C@]1(C)CCC[C@]2(C)c3ccc(C(C)(C)O)cc3CC[C@@H]12	> 10 µM	inactive	> 10 µM	> 10 µM	> 10 µM	171.3%	85.5%			
CC(C)c1ccc2c(c1)[C@H](O)C[C@H]1[C@](C)(C(=O)O)CCC[C@]21C	> 10 µM	inactive	> 10 µM	> 10 µM	> 10 µM	204.3%	101%			
CC(C)[C@]12C=C3CC[C@H]4[C@](C)(C(=O)O)CCC[C@]4(C)[C@@]3(CC1)OO2	> 10 µM		> 10 µM	> 10 µM	> 10 µM	175.9%	109%		57.3 µM	Non-toxic
CC(C)C1=C[C@@]2(O)CC[C@@H]3[C@](C)(CCC[C@@]3(C)C(=O)O)[C@H]2CC1=O	> 10 µM		> 10 µM	> 10 µM	> 10 µM	166.1%	91.2%		56.1 µM	Non-toxic
CO[C@@]1(C(C)C)C=C2[C@H](O)C[C@@H]3[C@](C)(CCC[C@@]3(C)C(=O)O)[C@H]2CC1	> 10 µM	inactive	> 10 µM	> 10 µM	> 10 µM	169.4%	78.1%			
CC(C)[C@]12C=C3[C@H](O)C[C@H]4[C@](C)(C(=O)O)CCC[C@]4(C)[C@@]3(CC1)OO2	> 10 µM	inactive	> 10 µM	> 10 µM	> 10 µM					
CC(C)[C@@]12CC[C@@H]3[C@@]4(C)CCC[C@@](C)(C(=O)O)[C@@H]4CC(=O)[C@]3(O)[C@@H]1O2	> 10 µM	inactive	> 10 µM	> 10 µM	> 10 µM	155%	91.4%			
CC(C)(O)[C@]12O[C@H]1C[C@@H]1[C@@]3(C)CCC[C@@](C)(C(=O)O)[C@@H]3CC[C@@]13O[C@H]32	> 10 µM	inactive	> 10 µM	> 10 µM	> 10 µM					
CC(C)(O)[C@]12O[C@H]1C[C@H]1C(=CC[C@@H]3[C@]1(C)CCC[C@@]3(C)C(=O)O)[C@H]2O	> 10 µM	inactive	> 10 µM	> 10 µM	> 10 µM	158.6%	92.5%			
CC(C)(O)c1ccc2c(c1)C(=O)C[C@H]1[C@](C)(C(=O)O)CCC[C@]21C	> 10 µM	inactive	> 10 µM	> 10 µM	> 10 µM	161.7%	94.6%			
CC(C)[C@]1(O)C=C2C(=O)C[C@@H]3[C@](C)(CCC[C@@]3(C)C(=O)O)[C@H]2CC1	> 10 µM	inactive	> 10 µM	> 10 µM	> 10 µM	175.6%	94.5%			
CC(C)[C@]12O[C@H]1C[C@H]1C(=CC[C@@H]3[C@]1(C)CCC[C@@]3(C)C(=O)O)[C@H]2O	> 10 µM	inactive	> 10 µM	> 10 µM	> 10 µM	193.9%	73.1%			
CC(C)c1ccc2c(c1)[C@H](O)C[C@H]1C(C)(C)CCC[C@]21C	> 10 µM	inactive	> 10 µM	> 10 µM	> 10 µM					
CC(C)c1ccc2c(c1)[C@H](O)C[C@H]1[C@](C)(COC(=O)CCC(=O)O)CCC[C@]21C [ABIESADINE F]	> 10 µM	inactive	> 10 µM	> 10 µM	> 10 µM	142.2%	98.2%			
CC(C)c1ccc2c(c1)[C@H](O)C[C@H]1[C@](C)(CO)CCC[C@]21C	> 10 µM	inactive	> 10 µM	> 10 µM	> 10 µM	177.1%	89.3%			
CC(C)[C@@]12C=C3[C@H](O)C[C@H]4[C@](C)(C(=O)O)CCC[C@]4(C)[C@]3(CC1)OO2	> 10 µM	inactive	> 10 µM	> 10 µM	> 10 µM	154.3%	127%			
CC(C)[C@]12O[C@H]1CC1=C(CC[C@H]3[C@](C)(C(=O)O)CCC[C@]13C)[C@H]2O	> 10 µM	inactive	> 10 µM	> 10 µM	> 10 µM					
CC(C)c1ccc2c(c1)[C@@H](O)C[C@H]1[C@](C)(C(=O)O)CCC[C@]21C	> 10 µM	inactive	> 10 µM	> 10 µM	> 10 µM	165.1%	96.2%			
CO[C@@]1(C(C)C)C=C2C(=O)C[C@@H]3[C@](C)(CCC[C@@]3(C)C(=O)O)[C@H]2CC1	> 10 µM	inactive	> 10 µM	> 10 µM	> 10 µM					
CO[C@H]1C(=O)C2=C[C@@](O)(C(C)C)CC[C@@H]2[C@@]2(C)CCC[C@@](C)(C(=O)O)[C@H]12	> 10 µM	inactive	> 10 µM	> 10 µM	> 10 µM	170.2%	96.2%			
CO[C@]12C(=O)C[C@@H]3[C@](C)(CCC[C@@]3(C)C(=O)O)[C@H]1CC[C@@]1(C(C)C)O[C@@H]21	> 10 µM	inactive	> 10 µM	> 10 µM	> 10 µM					
COc1cc([C@@H]2c3cc4c(cc3[C@@H](O[C@@H]3O[C@@H]5CO[C@@H](C)O[C@H]5[C@H](O)[C@H]3O)[C@H]3COC(=O)[C@H]23)OCO4)cc(OC)c1O [ETOPOSIDE]	2.6 µM		1.4 µM	1 µM	1.5 µM					
